From ChEMBL document CHEMBL1151428, “Capability of 11 antipneumococcal antibiotics to select for resistance by multistep and single-step methodologies” (2007)
In brackets after ≈: the same amount, converted by molar mass.

How the values were obtained:
Format in all cases: functional
[1] = test system: Streptococcus pneumoniae; experiment: Antimicrobial activity against drug-resistant Streptococcus pneumoniae isolate 3009 after 21 passages with gemifloxacin measured after 10 antibiotic-free subculture by multi-step resistance selection technique
Procedure, shortened: (§1)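 Mutants selected by daily broth passage in subinhibitory drug in cation-adjusted Mueller-Hinton broth with 5% lysed horse blood. Stability was tested by 10 daily passages on blood agar without antibiotic, then macrodilution MIC.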

[2] = test system: Streptococcus pneumoniae; experiment: Antimicrobial activity against drug-resistant Streptococcus pneumoniae isolate 1635 after 49 passages with clarithromycin measured after 10 antibiotic-free subculture by multi-step resistance selection technique
[3] = test system: Streptococcus pneumoniae; experiment: Antimicrobial activity against drug-resistant Streptococcus pneumoniae isolate 1635 after 14 passages with clindamycin measured after 10 antibiotic-free subculture by multi-step resistance selection technique
[4] = test system: Streptococcus pneumoniae; experiment: Antimicrobial activity against drug-resistant Streptococcus pneumoniae isolate 3413 after 30 passages with Telithromycin measured after 10 antibiotic-free subculture by multi-step resistance selection technique; procedure, shortened: as §1
[5] = test system: Streptococcus pneumoniae; experiment: Antimicrobial activity against drug-resistant Streptococcus pneumoniae isolate 3243 after 20 passages with moxifloxacin measured after 10 antibiotic-free subculture by multi-step resistance selection technique; procedure, shortened: as §1
[6] = test system: Streptococcus pneumoniae; experiment: Antimicrobial activity against drug-resistant Streptococcus pneumoniae isolate 3676 after 50 passages by multi-step resistance selection technique
Procedure, shortened: (§2)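 Daily serial passage in broth at subinhibitory drug levels: 1 ml cation-adjusted Mueller-Hinton broth with 5% lysed horse blood; fresh broth for tigecycline. Each day 10 μl inoculum taken from the tube one to two dilutions below MIC matching growth-control turbidity, used to set next MIC. Continued until ≥8-fold MIC rise, minimum 14, maximum 50 passages; MIC read by macrodilution.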

[7] = test system: Streptococcus pneumoniae; experiment: Antimicrobial activity against drug-resistant Streptococcus pneumoniae isolate 3665 after 38 passages with moxifloxacin measured after 10 antibiotic-free subculture by multi-step resistance selection technique
[8] = test system: Streptococcus pneumoniae; experiment: Antimicrobial activity against drug-resistant Streptococcus pneumoniae isolate 3676 after 14 passages with Telithromycin measured after 10 antibiotic-free subculture by multi-step resistance selection technique
[9] = test system: Streptococcus pneumoniae; experiment: Antimicrobial activity against drug-resistant Streptococcus pneumoniae isolate 3676 after 50 passages with moxifloxacin measured after 10 antibiotic-free subculture by multi-step resistance selection technique
[10] = test system: Streptococcus pneumoniae; experiment: Antimicrobial activity against drug-resistant Streptococcus pneumoniae isolate 1076 after 35 passages with moxifloxacin measured after 10 antibiotic-free subculture by multi-step resistance selection technique; procedure, shortened: as §1
[11] = test system: Streptococcus pneumoniae; experiment: Antimicrobial activity against drug-resistant Streptococcus pneumoniae isolate 1077 after 15 passages with Telithromycin measured after 10 antibiotic-free subculture by multi-step resistance selection technique; procedure, shortened: as §1
[12] = test system: Streptococcus pneumoniae; experiment: Antimicrobial activity against drug-resistant Streptococcus pneumoniae isolate 3665 after 26 passages with clarithromycin measured after 10 antibiotic-free subculture by multi-step resistance selection technique
[13] = test system: Streptococcus pneumoniae; experiment: Antimicrobial activity against drug-resistant Streptococcus pneumoniae isolate 2527 after 50 passages by multi-step resistance selection technique
Procedure, shortened: (§3)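 Daily serial passage in subinhibitory drug levels in 1 ml cation-adjusted Mueller-Hinton broth with 5% lysed horse blood; fresh broth for tigecycline. Each day, 10 μl were taken from the tube one to two dilutions below the MIC whose turbidity matched the growth control, and used to set the next MIC. […] MIC by macrodilution.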

[14] = test system: Streptococcus pneumoniae; experiment: Antimicrobial activity against drug-resistant Streptococcus pneumoniae isolate 3676 after 14 passages by multi-step resistance selection technique; procedure, shortened: as §2
[15] = test system: Streptococcus pneumoniae; experiment: Antimicrobial activity against drug-resistant Streptococcus pneumoniae isolate 1077 after 15 passages by multi-step resistance selection technique
Procedure, shortened: (§4)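 Daily serial passage in subinhibitory drug in cation-adjusted Mueller-Hinton broth with 5% lysed horse blood, 1 ml per tube, fresh broth for tigecycline. Each day, 10 μl was taken from the tube one to two dilutions below the MIC whose turbidity matched the growth control and used for the next MIC. Passaging ran until MIC rose ≥8 times, minimum 14 and maximum 50 passages. Clone MICs were read by macrodilution.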

[16] = test system: Streptococcus pneumoniae; experiment: Antimicrobial activity against drug-resistant Streptococcus pneumoniae isolate 3274 after 48 passages by multi-step resistance selection technique; procedure, shortened: as §4
[17] = test system: Streptococcus pneumoniae; experiment: Antimicrobial activity against drug-resistant Streptococcus pneumoniae isolate 3665 after 14 passages by multi-step resistance selection technique; procedure, shortened: as §3
[18] = test system: Streptococcus pneumoniae; experiment: Antimicrobial activity against drug-resistant Streptococcus pneumoniae isolate 37 after 14 passages by multi-step resistance selection technique; procedure, shortened: as §2
[19] = test system: Streptococcus pneumoniae; experiment: Antimicrobial activity against drug-resistant Streptococcus pneumoniae isolate 3413 after 30 passages by multi-step resistance selection technique; procedure, shortened: as §4
[20] = test system: Streptococcus pneumoniae; experiment: Antimicrobial activity against drug-resistant Streptococcus pneumoniae isolate 1076 after 14 passages by multi-step resistance selection technique; procedure, shortened: as §3
[21] = test system: Streptococcus pneumoniae; experiment: Antimicrobial activity against drug-resistant Streptococcus pneumoniae isolate 3009 after 25 passages with clarithromycin measured after 10 antibiotic-free subculture by multi-step resistance selection technique
[22] = test system: Streptococcus pneumoniae; experiment: Antimicrobial activity against drug-resistant Streptococcus pneumoniae isolate 3243 after 29 passages by multi-step resistance selection technique; procedure, shortened: as §4
[23] = test system: Streptococcus pneumoniae; experiment: Antimicrobial activity against drug-resistant Streptococcus pneumoniae isolate 24 after 14 passages by multi-step resistance selection technique; procedure, shortened: as §3
[24] = test system: Streptococcus pneumoniae; experiment: Antimicrobial activity against drug-resistant Streptococcus pneumoniae isolate 2527 after 14 passages by multi-step resistance selection technique; procedure, shortened: as §3
[25] = test system: Streptococcus pneumoniae; experiment: Antimicrobial activity against drug-resistant Streptococcus pneumoniae isolate 3009 after 21 passages by multi-step resistance selection technique; procedure, shortened: as §3

SMILES | MIC [1] | MIC [2] | MIC [3] | MIC [4] | MIC [5] | MIC [6] | MIC [7] | MIC [8] | MIC [9] | MIC [10] | MIC [11] | MIC [12] | MIC [13] | MIC [21] | other results
C[C@@H](O)[C@H]1C(=O)N2C(C(=O)O)=C(SCCNC=N)C[C@H]12 [IMIPENEM ANHYDROUS] | 0.008 µg/mL (≈ 0.0267 µM) | 0.002 µg/mL (≈ 0.00668 µM) | 0.002 µg/mL (≈ 0.00668 µM) | 0.125 µg/mL (≈ 0.418 µM) | 0.004 µg/mL (≈ 0.0134 µM) | 0.016 µg/mL (≈ 0.0534 µM) | 0.03 µg/mL (≈ 0.1 µM) | 0.008 µg/mL (≈ 0.0267 µM) | 0.03 µg/mL (≈ 0.1 µM) | 0.008 µg/mL (≈ 0.0267 µM) | 0.008 µg/mL (≈ 0.0267 µM) | 0.03 µg/mL (≈ 0.1 µM) | 0.25 µg/mL (≈ 0.835 µM) | – | –
CC[C@H]1OC(=O)[C@H](C)C(=O)[C@H](C)[C@@H](O[C@@H]2O[C@H](C)C[C@H](N(C)C)[C@H]2O)[C@](C)(OC)C[C@@H](C)C(=O)[C@H](C)[C@H]2N(CCCCn3cnc(-c4cccnc4)c3)C(=O)O[C@]12C [TELITHROMYCIN] | 0.03 µg/mL (≈ 0.0369 µM) | 0.016 µg/mL (≈ 0.0197 µM) | 0.008 µg/mL (≈ 0.00985 µM) | 0.5 µg/mL (≈ 0.616 µM) | 0.016 µg/mL (≈ 0.0197 µM) | – | 0.125 µg/mL (≈ 0.154 µM) | 0.06 µg/mL (≈ 0.0739 µM) | 0.06 µg/mL (≈ 0.0739 µM) | 1 µg/mL (≈ 1.23 µM) | 0.25 µg/mL (≈ 0.308 µM) | 0.06 µg/mL (≈ 0.0739 µM) | 0.016 µg/mL (≈ 0.0197 µM) | 0.06 µg/mL (≈ 0.0739 µM) | MIC [14]: 2 µg/mL (≈ 2.46 µM); MIC [15]: 0.25 µg/mL (≈ 0.308 µM); MIC [16]: 0.5 µg/mL (≈ 0.616 µM); MIC [17]: 2 µg/mL (≈ 2.46 µM); MIC [18]: 4 µg/mL (≈ 4.93 µM); MIC [19]: 0.25 µg/mL (≈ 0.308 µM); MIC [20]: > 64 µg/mL; MIC [22]: 0.06 µg/mL (≈ 0.0739 µM); MIC [23]: 32 µg/mL (≈ 39.4 µM)
CO/N=C1\CN(c2nc3c(cc2F)c(=O)c(C(=O)O)cn3C2CC2)CC1CN (stereo not drawn) [GEMIFLOXACIN] | 2 µg/mL (≈ 5.14 µM) | 0.03 µg/mL (≈ 0.077 µM) | 0.03 µg/mL (≈ 0.077 µM) | 0.03 µg/mL (≈ 0.077 µM) | 0.06 µg/mL (≈ 0.154 µM) | 0.03 µg/mL (≈ 0.077 µM) | 0.125 µg/mL (≈ 0.321 µM) | 0.06 µg/mL (≈ 0.154 µM) | 1 µg/mL (≈ 2.57 µM) | 0.5 µg/mL (≈ 1.28 µM) | 0.25 µg/mL (≈ 0.642 µM) | 0.03 µg/mL (≈ 0.077 µM) | – | 0.03 µg/mL (≈ 0.077 µM) | MIC [24]: 2 µg/mL (≈ 5.14 µM); MIC [25]: 1 µg/mL (≈ 2.57 µM)
CO/N=C(\C(=O)N[C@@H]1C(=O)N2C(C(=O)O)=C(CSc3nc(=O)c(O)nn3C)CS[C@H]12)c1csc(N)n1 [CEFTRIAXONE] | 0.03 µg/mL (≈ 0.0541 µM) | 0.016 µg/mL (≈ 0.0289 µM) | 0.016 µg/mL (≈ 0.0289 µM) | 2 µg/mL (≈ 3.61 µM) | 0.06 µg/mL (≈ 0.108 µM) | 0.06 µg/mL (≈ 0.108 µM) | 0.06 µg/mL (≈ 0.108 µM) | 0.06 µg/mL (≈ 0.108 µM) | 0.03 µg/mL (≈ 0.0541 µM) | 0.016 µg/mL (≈ 0.0289 µM) | 0.016 µg/mL (≈ 0.0289 µM) | 0.03 µg/mL (≈ 0.0541 µM) | 8 µg/mL (≈ 14.4 µM) | 0.016 µg/mL (≈ 0.0289 µM) | –
CN(C)c1cc(NC(=O)CNC(C)(C)C)c(O)c2c1C[C@H]1C[C@H]3[C@H](N(C)C)C(O)=C(C(N)=O)C(=O)[C@@]3(O)C(O)=C1C2=O [TIGECYCLINE] | 0.016 µg/mL (≈ 0.0273 µM) | 0.016 µg/mL (≈ 0.0273 µM) | 0.03 µg/mL (≈ 0.0512 µM) | 0.03 µg/mL (≈ 0.0512 µM) | 0.03 µg/mL (≈ 0.0512 µM) | 0.016 µg/mL (≈ 0.0273 µM) | 0.03 µg/mL (≈ 0.0512 µM) | 0.03 µg/mL (≈ 0.0512 µM) | 0.03 µg/mL (≈ 0.0512 µM) | 0.06 µg/mL (≈ 0.102 µM) | 0.03 µg/mL (≈ 0.0512 µM) | 0.03 µg/mL (≈ 0.0512 µM) | 0.016 µg/mL (≈ 0.0273 µM) | 0.03 µg/mL (≈ 0.0512 µM) | –
